For 30 molecules, outcome, activation and potentiation results are on record in PubChem BioAssay.

Activity calls are given as the source filed them.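 Rule for the calls, unless noted: active = duplicate-averaged activation above buffer control mean plus 5 SD of those controls; inactive = the rest.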

Assay [1] can be described thus: nonspecific flux increase, KCNQ1-free cells – parental CHO cells, counter-screen for KCNQ1 potentiator project (AID 493006).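 For activation: fluorescence ratio of max minus min over baseline after K+ and Tl+ depolarization.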 The following applies: parental CHO-K1 cells, FluxOR thallium flux, at 10 µM; stronger effect = higher value. Put shortly: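 Material: parental CHO-K1 cells, FluxOR dye-loaded; Also added: Potassium/thallium depolarization pulse; Schedule: overnight 37 °C plating, 90 min dye, 20 min dark compound; Signal: kinetic FluxOR fluorescence, 10 s baseline, 110 s after stimulus.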

Assay [2] addresses Potassium voltage-gated channel subfamily KQT member 1 (Homo sapiens) (UniProt P51787). The assay is described as follows: enhancement of KCNQ1 channel thallium flux – FluxOR thallium flux, CHO cells, duplicates, confirmation (AID 493007;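 active = potentiation averaged over duplicate wells exceeding buffer-only control mean by more than 3 SD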;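 for outcome: cells depolarized by a potassium plus thallium sulfate stimulus after compound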). As to conditions: KCNQ1 cell line, FluxOR thallium flux fluorescence, at 10 µM; stronger effect = higher value, % of reference activator effect, buffer zero. In short, it runs like this: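 System: KCNQ1-expressing CHO cell line; technique: kinetic thallium influx fluorescence with FluxOR dye, 10 s baseline, 110 s post-stimulus; timing: dye 90 min then compound 20 min, both at room temperature; controls: buffer-only wells as 0% and R-L3 activator as 100%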

Assay [3] deals with Potassium voltage-gated channel subfamily KQT member 2 (Rattus norvegicus) (UniProt O88943). The assay is described as follows: KCNQ2 thallium flux enhancement – KCNQ2-CHO-K1 cells, selectivity assay for KCNQ1 potentiator project (AID 493009;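 active = mean duplicate potentiation above the buffer control mean plus 5 SD of buffer wells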;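 note: assay conditions were tuned for KCNQ1 rather than KCNQ2 modulators; signal is max minus min fluorescence divided by baseline after thallium stimulus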). As to conditions: FluxOR thallium flux fluorescence, at 10 µM; stronger effect = higher value, scaled: buffer 0, activator control 100.
Potassium voltage-gated channel subfamily KQT member 2 (Rattus norvegicus), sequence (O88943 whole entry, looked up): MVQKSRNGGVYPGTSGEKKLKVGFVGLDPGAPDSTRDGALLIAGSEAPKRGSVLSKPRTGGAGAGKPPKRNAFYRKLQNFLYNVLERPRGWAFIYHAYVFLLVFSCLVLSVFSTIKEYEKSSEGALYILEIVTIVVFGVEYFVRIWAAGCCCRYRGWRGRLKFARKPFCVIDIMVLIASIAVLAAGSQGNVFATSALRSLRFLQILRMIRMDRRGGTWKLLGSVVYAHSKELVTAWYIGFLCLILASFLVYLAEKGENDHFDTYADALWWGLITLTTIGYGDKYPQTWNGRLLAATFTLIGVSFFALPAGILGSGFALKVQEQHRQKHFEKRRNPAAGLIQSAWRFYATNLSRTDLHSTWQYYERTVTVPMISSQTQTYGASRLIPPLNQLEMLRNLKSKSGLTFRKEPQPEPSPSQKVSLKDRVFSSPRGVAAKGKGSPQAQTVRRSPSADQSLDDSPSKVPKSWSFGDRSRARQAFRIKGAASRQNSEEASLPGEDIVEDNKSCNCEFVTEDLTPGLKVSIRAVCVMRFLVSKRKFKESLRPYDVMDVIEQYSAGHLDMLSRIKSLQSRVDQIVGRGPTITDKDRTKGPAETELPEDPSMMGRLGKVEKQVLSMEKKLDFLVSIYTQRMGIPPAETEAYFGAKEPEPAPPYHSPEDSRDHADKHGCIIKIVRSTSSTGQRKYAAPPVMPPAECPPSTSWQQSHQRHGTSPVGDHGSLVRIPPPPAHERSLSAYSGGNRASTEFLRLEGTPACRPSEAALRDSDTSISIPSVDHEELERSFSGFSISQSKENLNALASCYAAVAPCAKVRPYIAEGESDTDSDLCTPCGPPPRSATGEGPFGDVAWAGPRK
The target in assay [4] is Potassium voltage-gated channel subfamily KQT member 1 (Homo sapiens) (UniProt P51787). The assay is described as follows: KCNQ1 activators by electrophysiology – IonWorks patch clamp, KCNQ1-CHO cells, orthogonal assay for KCNQ1 potentiator project, confirmation (AID 493184;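 active = current rise at least 3 SD above the untreated control mean in each of two repeat wells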). The following applies: automated patch clamp current, at 10 µM; stronger effect = higher value. In short, it runs like this:
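Test system: KCNQ1-expressing CHO cells. Medium: pH 7.4 external bath. Probe or stimulus: voltage step from -90 mV holding to +40 mV, 2,000 ms. Compound: 10 µM final, single point. Detection: automated perforated-patch electrophysiology. Read-out: percent current increase versus pre-compound level. Repeats: two replicates.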
(In general: The patch-clamp technique gives a direct electrical read-out from membranes.)

Potassium voltage-gated channel subfamily KQT member 1 (Homo sapiens), sequence (P51787 whole entry, looked up): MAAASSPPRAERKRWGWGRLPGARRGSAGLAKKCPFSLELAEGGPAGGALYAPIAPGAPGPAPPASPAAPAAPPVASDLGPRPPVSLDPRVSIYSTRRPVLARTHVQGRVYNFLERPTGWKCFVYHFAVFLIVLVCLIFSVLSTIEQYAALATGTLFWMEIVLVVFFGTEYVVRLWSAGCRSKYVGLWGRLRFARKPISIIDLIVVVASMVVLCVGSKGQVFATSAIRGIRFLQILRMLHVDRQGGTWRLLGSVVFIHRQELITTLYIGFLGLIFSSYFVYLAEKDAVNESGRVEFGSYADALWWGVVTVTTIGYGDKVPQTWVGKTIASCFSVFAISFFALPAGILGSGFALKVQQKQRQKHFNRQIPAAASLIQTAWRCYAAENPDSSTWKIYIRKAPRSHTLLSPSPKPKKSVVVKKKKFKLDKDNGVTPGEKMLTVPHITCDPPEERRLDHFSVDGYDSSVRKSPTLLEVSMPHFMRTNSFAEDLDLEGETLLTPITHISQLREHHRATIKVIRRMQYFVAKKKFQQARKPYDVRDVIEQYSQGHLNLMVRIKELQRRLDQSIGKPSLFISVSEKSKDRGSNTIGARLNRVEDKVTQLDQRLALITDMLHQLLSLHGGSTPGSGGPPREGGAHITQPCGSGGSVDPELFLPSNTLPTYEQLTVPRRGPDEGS

For `CCCCN1CNC(=S)N(c2ccccc2OCC)C1`, the outcome in assay [1], in assay [2], in assay [3] and in assay [4] was inactive.

Turning to `Nc1c(Cl)cc(C2=NCCn3nc4cc(C(F)(F)F)ccc4c32)cc1Cl`, the result in assay [1], in assay [2], in assay [3] and in assay [4] was inactive.

As for `CC(C)OC(=O)c1c(NS(=O)(=O)c2ccccc2)sc2c1CCCC2`, in assay [1], the activation was 262% (active). For the same molecule, the potentiation in assay [2] was 126% (active); in assay [3] it was 338% (active). Besides, the outcome in assay [4] was inactive.

For `O=C(N/N=C/c1cccnc1)c1ccco1`, the outcome in assay [1], in assay [2], in assay [3] and in assay [4] was inactive.

As to `COc1ccccc1C(=O)NNC(=O)C(=O)Nc1ccc(C)cc1`, the activation in assay [1] is 534% (active). In addition, the potentiation in assay [2] is 182% (active); in assay [3] it was 593% (active). Besides, the outcome in assay [4] was inactive.

`CCOc1ccc(C2C(C#N)=C(N)N(c3sc4c(c3C#N)CCCC4)C3=C2C(=O)CCC3)cc1` (stereo not given): the result in assay [1], in assay [2], in assay [3] and in assay [4] was inactive.

For `O=C1OC(c2ccc(F)cc2)=N/C1=C\c1ccc(Br)o1`, the activation in assay [1] is 228% (active). The values for the potentiation in assay [2] and in assay [3] were 80.5% (active) and 266% (active), respectively. The result in assay [4] was inactive.

For the molecule `O=C(Nc1nc(=O)c2ccccc2s1)c1ccc(Cl)cc1`, the activation in assay [1] is 246% (active). Further, the potentiation in assay [2] was 85.5% (active); in assay [3] it was 242% (active). Besides, the result in assay [4] was inactive.

For the molecule `COc1ccc(-c2nc(=S)c3ccc4ccccc4c3[nH]2)cc1`, the activation in assay [1] was 207% (active). Also, the potentiation is 83.5% (active) in assay [2] and 180% (active) in assay [3]. In addition, the result in assay [4] was inactive.

`Cc1ccc(C(=O)CC(=O)COc2ccc(Cl)cc2)cc1`: the outcome in assay [1] and in assay [4] was inactive. Moreover, the potentiation in assay [2] is 184% (active); in assay [3] it was 252% (active).

Turning to `CCCOc1ccc(CN(CCC#N)C(=S)NC(=O)c2ccccc2)cc1`, the activation in assay [1] was 288% (active). Further, the potentiation in assay [2] is 134% (active); in assay [3], 303% (active). Moreover, the result in assay [4] was inactive.

As for `CSC(=S)N/N=C/c1ccc(Br)cc1`, the activation in assay [1] was 172% (active). The potentiation in assay [2] is 38% (active); in assay [3], 179% (active). Also, in assay [4], the outcome was inactive.

`CCc1nc2sc3c(=O)[nH]cnc3c2c2c1CSC(C)(C)C2`: the outcome in assay [1], in assay [2], in assay [3] and in assay [4] was inactive.

On to `Cc1cc(C)c(NC(=O)CN2C(=O)NC3(CCCc4ccccc43)C2=O)c(Cl)c1` (stereo not given), for which the result in assay [1], in assay [2], in assay [3] and in assay [4] was inactive.

`Cc1cccc(NC(=S)NC(=O)c2cc(-c3ccccc3)nc3ccccc23)c1`: the result in assay [1], in assay [3] and in assay [4] was inactive. In addition, the potentiation in assay [2] is 32% (active).

`CC(=O)Nc1ccc(/C=N/N2C(=O)NC(C)(c3ccc(OC(F)F)cc3)C2=O)cc1` (stereo not given): in assay [1], the activation was 219% (active). Further, the potentiation in assay [2] is 100% (active); in assay [3], 234% (active). In addition, in assay [4], the result was inactive.

In the case of `Cc1cc(C)c(NC(=O)c2cn3c4c(c(N5CCN(C)CC5)c(F)cc4c2=O)OCC3C)c(C)c1` (stereo not given), the result in assay [1], in assay [2], in assay [3] and in assay [4] was inactive.

On to `O=C(NCc1cccs1)C1CC(c2ccccc2O)=NO1` (stereo not given), for which the result in assay [1], in assay [2], in assay [3] and in assay [4] was inactive.

As to `CC/C(=N/NC(=O)c1ccc(Br)o1)c1ccc(Cl)cc1`, the outcome in assay [1], in assay [2], in assay [3] and in assay [4] was inactive.

Take `Nc1nc(N)c2sc3nc4c(cc3c2n1)CCC4`: the result in assay [1], in assay [2], in assay [3] and in assay [4] was inactive.

On to `CC(=O)c1c(NC(=O)c2ccccc2)[nH]c(-c2ccccc2)nc1=S`, for which the activation in assay [1] was 230% (active). Further, the potentiation is 67% (active) in assay [2] and 236% (active) in assay [3]. For the same molecule, the outcome in assay [4] was inactive.

Regarding `CC1(C)CC(=O)C2=C(C1)c1c(ccc3ccccc13)NC2c1cc([N+](=O)[O-])cc([N+](=O)[O-])c1O` (stereo not given), the result in assay [1], in assay [2], in assay [3] and in assay [4] was inactive.

For `COc1ccc(C)cc1NC(=O)C(=O)NNC(=O)c1ccco1`, the activation in assay [1] is 377% (active). Moreover, the potentiation in assay [2] was 109% (active); in assay [3] it was 363% (active). Also, the outcome in assay [4] was inactive.

For `CC1CCN(c2ccccc2NC(=S)NC(=O)c2cccs2)CC1`, in assay [1], the activation was 139% (active). Moreover, the potentiation in assay [2] was 54% (active). Further, the outcome in assay [3] and in assay [4] was inactive.

In the case of `Cc1noc(C)c1CSc1ncnc2sc3c(c12)CCCCC3`, in assay [1], the activation was 175% (active). The potentiation was 60% (active) in assay [2] and 178% (active) in assay [3]. Besides, the result in assay [4] was inactive.

`CCSc1nc2c(sc3ccccc32)c(=O)n1C(C)C`: the activation in assay [1] is 310% (active). Moreover, the potentiation in assay [2] is 206% (active); in assay [3], 479% (active). Also, in assay [4], the result was inactive.

As for `COc1ccc(/C=C2/S/C(=N/N=C3\CC4CCC3(C)C4(C)C)NC2=O)cc1` (stereo not given), the outcome in assay [1] and in assay [4] was inactive. Moreover, the potentiation in assay [2] is 21% (active); in assay [3], 186% (active).

For `O=C(N/N=C/c1ccc(Sc2ccccn2)o1)c1cc2ccccc2cc1O`, the activation in assay [1] was 213% (active). The potentiation in assay [2] is 70% (active); in assay [3] it was 277% (active). Further, in assay [4], the outcome was inactive.

Turning to `CC(Oc1ccc(Br)cc1)C(=O)Nc1ccc(S(=O)(=O)N(C)C2CCN(C)CC2)cc1` (stereo not given), the activation in assay [1] was 626% (active). The potentiation was 190% (active) in assay [2] and 570% (active) in assay [3]. Also, the outcome in assay [4] was inactive.

As to `O=C(CNC(=O)c1ccccc1)NCc1ccc(Cl)cc1`, the result in assay [1], in assay [2], in assay [3] and in assay [4] was inactive.
